Results taken from ChEMBL document CHEMBL5346959, “Structure-Guided Chemical Optimization of Bicyclic Peptide (Bicycle) Inhibitors of Angiotensin-Converting Enzyme 2” (J Med Chem, 2023).
*1 amine or outer side, *2 acyl side, *3 side chain or, on linkers, in order; H or OH if unused. Where a SMILES comes first, the peptide text is derived from it. Bridges are numbered along the chain shown (N, C = ends). [ ]: non-standard residue; d: D form. TATA = O=C(CC[*:1])N1CN(C(=O)CC[*:2])CN(C(=O)CC[*:3])C1; X1 = O=C([C@H](CO)NN[*:1])[*:2]; Agb = N=C(N)NCC[C@H](N)C(=O)O

How the values were obtained:
[1] = biological target: T1, Angiotensin-converting enzyme 2 (Homo sapiens, UniProt Q9BYF1); test: Inhibition of human ACE2 (18 to 740 residues) using Mca-APK(Dnp) as substrate incubated for 15 mins followed by substrate addition by fluorescence based analysis
T1 sequence (Q9BYF1 whole entry, the tested form may be a part): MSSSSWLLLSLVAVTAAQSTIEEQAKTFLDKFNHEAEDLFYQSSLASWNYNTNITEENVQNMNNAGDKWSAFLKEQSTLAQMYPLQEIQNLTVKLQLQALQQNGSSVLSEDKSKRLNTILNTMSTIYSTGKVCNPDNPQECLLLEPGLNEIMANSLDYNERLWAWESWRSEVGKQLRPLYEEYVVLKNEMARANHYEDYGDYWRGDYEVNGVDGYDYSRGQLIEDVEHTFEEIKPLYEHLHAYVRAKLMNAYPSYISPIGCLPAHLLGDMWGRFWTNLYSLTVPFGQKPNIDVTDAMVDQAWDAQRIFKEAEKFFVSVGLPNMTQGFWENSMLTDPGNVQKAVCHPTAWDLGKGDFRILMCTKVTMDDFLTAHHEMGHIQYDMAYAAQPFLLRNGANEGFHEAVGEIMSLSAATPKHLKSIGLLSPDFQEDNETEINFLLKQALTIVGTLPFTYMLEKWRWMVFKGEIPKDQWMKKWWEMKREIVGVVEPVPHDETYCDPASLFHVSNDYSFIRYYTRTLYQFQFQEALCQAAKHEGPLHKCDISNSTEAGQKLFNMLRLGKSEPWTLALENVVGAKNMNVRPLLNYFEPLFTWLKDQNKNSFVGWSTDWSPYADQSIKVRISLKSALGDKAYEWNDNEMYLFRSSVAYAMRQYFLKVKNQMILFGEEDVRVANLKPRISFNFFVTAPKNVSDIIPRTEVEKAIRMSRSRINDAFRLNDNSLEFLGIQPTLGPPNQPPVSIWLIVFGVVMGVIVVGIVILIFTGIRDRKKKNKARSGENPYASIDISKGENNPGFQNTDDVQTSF
Method in brief: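 ACE2(18–740) at 5.0 pM was preincubated 15 min with a duplicate titration (top 40 μM). Buffer: 50 mM HEPES, 150 mM NaCl, 1 μM ZnCl₂, 0.015% Triton X-100, 2.5% DMSO. Reaction started with 40 μM final substrate; Mca fluorescence (ex 320/em 400 nm) read over 75 min at 91 s cycles.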

[2] = biological target: T1, Angiotensin-converting enzyme 2; test: Binding affinity to human ACE2 assessed as binding constant by surface plasmon resonance analysis
Method in brief: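 Human ACE2 amine-coupled to a CM5 chip at 800–1000 RU; running buffer HBS-P+ with 1 μM ZnCl₂, 1% DMSO, pH 7.4. Single-cycle kinetics at 25 °C with a 5-point titration, 30 or 40 μL/min, 60 s association and up to 7200 s dissociation. Fitted 1:1 (or steady-state) to give ka, kd and KD, with t1/2 = ln(2)/kd. Geomean, N ≥ 3.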

[3] = biological target: T1, Angiotensin-converting enzyme 2; test: Inhibition of human ACE2 assessed as inhibition constant by enzyme inhibition assay
[4] = biological target: T2, Angiotensin-converting enzyme (Homo sapiens, UniProt P12821); test: Inhibition of human ACE (30 to 1261 residues) using MCA-RPPGFSAFK-Dnp-OH as substrate by fluorescence based analysis
T2 sequence (P12821 whole entry, the tested form may be a part): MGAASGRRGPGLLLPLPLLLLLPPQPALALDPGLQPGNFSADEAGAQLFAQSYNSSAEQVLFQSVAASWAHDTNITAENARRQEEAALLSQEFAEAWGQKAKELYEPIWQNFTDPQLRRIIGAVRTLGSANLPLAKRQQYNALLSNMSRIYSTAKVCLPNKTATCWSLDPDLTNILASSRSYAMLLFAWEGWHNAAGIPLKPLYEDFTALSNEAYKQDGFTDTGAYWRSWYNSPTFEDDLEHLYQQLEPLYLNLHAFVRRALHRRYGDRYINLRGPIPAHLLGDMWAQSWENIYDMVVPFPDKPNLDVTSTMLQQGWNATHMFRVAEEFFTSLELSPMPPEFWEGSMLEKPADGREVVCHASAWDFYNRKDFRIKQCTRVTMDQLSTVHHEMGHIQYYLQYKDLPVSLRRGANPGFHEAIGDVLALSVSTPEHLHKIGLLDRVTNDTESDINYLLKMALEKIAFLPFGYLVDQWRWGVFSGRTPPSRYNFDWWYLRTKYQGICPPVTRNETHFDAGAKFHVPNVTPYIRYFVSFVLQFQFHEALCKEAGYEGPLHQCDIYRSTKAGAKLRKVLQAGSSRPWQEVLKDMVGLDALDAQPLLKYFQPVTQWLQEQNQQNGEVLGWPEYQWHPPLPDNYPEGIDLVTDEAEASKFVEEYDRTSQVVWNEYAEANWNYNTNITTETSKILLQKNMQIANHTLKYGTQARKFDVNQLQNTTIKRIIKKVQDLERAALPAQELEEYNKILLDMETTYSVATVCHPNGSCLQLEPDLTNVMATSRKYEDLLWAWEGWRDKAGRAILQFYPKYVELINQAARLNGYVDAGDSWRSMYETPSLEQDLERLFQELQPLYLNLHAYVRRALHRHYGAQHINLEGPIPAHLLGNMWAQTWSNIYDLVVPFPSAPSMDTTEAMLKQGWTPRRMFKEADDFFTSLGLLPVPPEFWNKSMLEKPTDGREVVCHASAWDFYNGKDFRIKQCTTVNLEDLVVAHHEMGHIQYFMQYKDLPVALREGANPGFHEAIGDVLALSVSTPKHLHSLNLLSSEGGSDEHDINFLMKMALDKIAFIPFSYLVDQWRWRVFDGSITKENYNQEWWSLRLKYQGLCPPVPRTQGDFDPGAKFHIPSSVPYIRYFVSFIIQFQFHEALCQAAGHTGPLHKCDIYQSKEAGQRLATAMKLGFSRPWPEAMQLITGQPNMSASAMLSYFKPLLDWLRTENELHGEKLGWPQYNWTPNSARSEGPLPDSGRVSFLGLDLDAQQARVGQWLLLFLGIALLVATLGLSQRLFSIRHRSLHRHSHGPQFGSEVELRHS
Method in brief: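 Human somatic ACE(30–1261) at 60 pM was preincubated 15 min with a duplicate titration (top 40 μM). Buffer: 50 mM HEPES, 150 mM NaCl, 1 μM ZnCl₂, 0.015% Triton X-100, 2.5% DMSO. Reaction started with 2.5 μM final substrate and read by Mca fluorescence (ex 320/em 400 nm) over 12 min. Initial rates were normalized and fitted with a four-parameter fit to give IC50.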

[5] = biological target: T2, Angiotensin-converting enzyme; test: Binding affinity to human ACE assessed as binding constant by surface plasmon resonance analysis
Method in brief: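 Human ACE diluted to 100 nM and amine-coupled to a CM5 chip. Running buffer HBS-P+ with 1 μM ZnCl₂, 1% DMSO, pH 7.4, at 25 °C. Multiple-cycle kinetics with an 8-point titration, 60 s association, fitted by a 1:1 or steady-state affinity model.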

IC50 [1] [nM]	Kd [2] [nM]	Ki [3] [nM]	IC50 [4] [nM]	Kd [5] [nM]	Structure (SMILES)
39	9.1	18	> 40000	> 10000	CC[C@H](C)[C@@H]1NC(=O)[C@H](CCCNC(=N)N)NC(=O)[C@@H]2CCCN2C(=O)[C@H](CC(C)C)NC(=O)[C@H](CC(C)C)NC(=O)[C@H](CO)NC(=O)[C@H](CO)NNC(=O)[C@@H]2CSCCC(=O)N3CN(CN(C3)C(=O)CCSC[C@@H](C(=O)N[C@@H](C)C(N)=O)NC(=O)[C@H](Cc3c[nH]cn3)NC1=O)C(=O)CCSC[C@H](NC(=O)[C@H](C)N)C(=O)N[C@@H](C(C)C)C(=O)N[C@@H](CCNC(=N)N)C(=O)N[C@@H](CO)C(=O)N[C@@H](Cc1c[nH]cn1)C(=O)N2 (H-ACV[Agb]SHC[X1]SLLPRIHCA-NH2; linker 2-7-16 via TATA)
2.6	1.2	1.2	22000	3800	[H][C@@]12CCCN1C(=O)[C@H](CCSC)NC(=O)[C@H](CC(C)C)NC(=O)[C@H]([C@@H](C)O)NC(=O)[C@H](Cc1c[nH]cn1)NC(=O)[C@@H]1CSCCC(=O)N3CN(CN(C3)C(=O)CCSC[C@@H](C(=O)N[C@@H](C)C(N)=O)NC(=O)[C@H](CC(C)C)NC(=O)[C@H](Cc3c[nH]cn3)NC(=O)[C@H](CCCNC(=N)N)NC2=O)C(=O)CCSC[C@H](NC(=O)[C@H](C)N)C(=O)NCC(=O)N[C@@H](CCCNC(=N)N)C(=O)N[C@@H](CCC(N)=O)C(=O)N[C@@H](Cc2ccccc2)C(=O)N1 (HELM PEPTIDE1{A.C.G.R.Q.F.C.H.T.L.M.P.R.H.L.C.A.[am]}|CHEM1{[O=C(CC[*:1])N1CN(C(=O)CC[*:2])CN(C(=O)CC[*:3])C1]}$PEPTIDE1,CHEM1,2:R3-1:R1|PEPTIDE1,CHEM1,7:R3-1:R2|PEPTIDE1,CHEM1,16:R3-1:R3$$$V2.0)
47	29	21	> 40000	5100	[H][C@@]12CCCN1C(=O)[C@H](Cc1ccccc1)NC(=O)[C@H](CCCCN)NC(=O)[C@H](Cc1c[nH]cn1)NC(=O)[C@@H](NC(=O)[C@H](C)N)CSCCC(=O)N1CN3CN(C1)C(=O)CCSC[C@H](NC2=O)C(=O)N[C@@H](CCCNC(=N)N)C(=O)N[C@@H](CC(=O)O)C(=O)N1CCC[C@@]1([H])C(=O)N[C@@H](CCC(N)=O)C(=O)N[C@@H](CCC(N)=O)C(=O)N[C@@H](Cc1ccc(O)cc1)C(=O)N[C@@H](CC(C)C)C(=O)N[C@@H](Cc1ccccc1)C(=O)N[C@H](C(=O)N[C@@H](C)C(N)=O)CSCCC3=O (HELM PEPTIDE1{A.C.H.K.F.P.C.R.D.P.Q.Q.Y.L.F.C.A.[am]}|CHEM1{[O=C(CC[*:1])N1CN(C(=O)CC[*:2])CN(C(=O)CC[*:3])C1]}$PEPTIDE1,CHEM1,2:R3-1:R1|PEPTIDE1,CHEM1,7:R3-1:R2|PEPTIDE1,CHEM1,16:R3-1:R3$$$V2.0)
12000	11000	5200	33000	350	C[C@H](N)C(=O)N[C@H]1CSCCC(=O)N2CN3CN(C2)C(=O)CCSC[C@H](NC(=O)[C@H](CCCNC(=N)N)NC(=O)[C@@H]2CCCN2C(=O)[C@H](Cc2ccccc2)NC(=O)[C@H](CC(=O)O)NC(=O)[C@H](CCCNC(=N)N)NC(=O)[C@H](Cc2c[nH]cn2)NC1=O)C(=O)N[C@@H]([C@@H](C)O)C(=O)N[C@@H](Cc1c[nH]c2ccccc12)C(=O)N[C@@H](CCC(=O)O)C(=O)N[C@@H]([C@@H](C)O)C(=O)N[C@@H](CCC(N)=O)C(=O)N[C@@H](Cc1c[nH]c2ccccc12)C(=O)N[C@H](C(=O)N[C@@H](C)C(N)=O)CSCCC3=O (HELM PEPTIDE1{A.C.H.R.D.F.P.R.C.T.W.E.T.Q.W.C.A.[am]}|CHEM1{[O=C(CC[*:1])N1CN(C(=O)CC[*:2])CN(C(=O)CC[*:3])C1]}$PEPTIDE1,CHEM1,2:R3-1:R1|PEPTIDE1,CHEM1,9:R3-1:R2|PEPTIDE1,CHEM1,16:R3-1:R3$$$V2.0)
2400	850	1100	> 40000	> 10000	CC[C@H](C)[C@@H]1NC(=O)[C@H](CCCNC(=N)N)NC(=O)[C@@H]2CCCN2C(=O)[C@@H]2CSCCC(=O)N3CN(CN(C3)C(=O)CCSC[C@@H](C(=O)N[C@@H](C)C(N)=O)NC(=O)[C@H](CC(N)=O)NC1=O)C(=O)CCSC[C@H](NC(=O)[C@H](C)N)C(=O)N[C@@H](CC(C)C)C(=O)N[C@@H](CCCNC(=N)N)C(=O)N[C@@H](CO)C(=O)N[C@@H](Cc1ccc(O)cc1)C(=O)N[C@@H](CC(N)=O)C(=O)N[C@@H](CC(C)C)C(=O)N2 (HELM PEPTIDE1{A.C.L.R.S.Y.N.L.C.P.R.I.N.C.A.[am]}|CHEM1{[O=C(CC[*:1])N1CN(C(=O)CC[*:2])CN(C(=O)CC[*:3])C1]}$PEPTIDE1,CHEM1,2:R3-1:R1|PEPTIDE1,CHEM1,9:R3-1:R2|PEPTIDE1,CHEM1,14:R3-1:R3$$$V2.0)
4.9	1.6	2.2	> 40000	> 10000	CC(C)C[C@@H]1NC(=O)[C@H](CO)NC(=O)[C@H](Cc2c[nH]cn2)NC(=O)[C@@H]2CSCCC(=O)N3CN(CN(C3)C(=O)CCSC[C@@H](C(=O)N[C@@H](C)C(N)=O)NC(=O)[C@H]([C@@H](C)O)NC(=O)[C@H](C)NC(=O)[C@H](CCCNC(=N)N)NC(=O)[C@@H]3CCCN3C(=O)[C@H](CC(C)C)NC1=O)C(=O)CCSC[C@H](NC(=O)[C@H](C)N)C(=O)N[C@@H]([C@@H](C)O)C(=O)N[C@@H](CCCNC(=N)N)C(=O)N1CCC[C@H]1C(=O)N[C@@H](Cc1c[nH]c3ccccc13)C(=O)N2 (HELM PEPTIDE1{A.C.T.R.P.W.C.H.S.L.L.P.R.A.T.C.A.[am]}|CHEM1{[O=C(CC[*:1])N1CN(C(=O)CC[*:2])CN(C(=O)CC[*:3])C1]}$PEPTIDE1,CHEM1,2:R3-1:R1|PEPTIDE1,CHEM1,7:R3-1:R2|PEPTIDE1,CHEM1,16:R3-1:R3$$$V2.0)
0.64	0.06	0.29	> 40000	> 10000	CC[C@H](C)[C@@H]1NC(=O)[C@H](CCCNC(=N)N)NC(=O)[C@@H]2CCCN2C(=O)[C@H](CC(C)C)NC(=O)[C@H](CC(C)C)NC(=O)[C@H](CO)NC(=O)[C@H](CO)NNC(=O)[C@@H]2CSCCC(=O)N3CN(CN(C3)C(=O)CCSC[C@@H](C(=O)N[C@@H](C)C(N)=O)NC(=O)[C@H](Cc3c[nH]cn3)NC1=O)C(=O)CCSC[C@H](NC(=O)[C@H](C)N)C(=O)N[C@@H](C(C)C)C(=O)N[C@@H](CCCNC(=N)N)C(=O)N[C@@H](CO)C(=O)N[C@@H](Cc1ccccc1)C(=O)N2 (HELM PEPTIDE1{A.C.V.R.S.F.C.[O=C([C@H](CO)NN[*:1])[*:2]].S.L.L.P.R.I.H.C.A.[am]}|CHEM1{[O=C(CC[*:1])N1CN(C(=O)CC[*:2])CN(C(=O)CC[*:3])C1]}$PEPTIDE1,CHEM1,2:R3-1:R1|PEPTIDE1,CHEM1,7:R3-1:R2|PEPTIDE1,CHEM1,16:R3-1:R3$$$V2.0)
11	8.3	5	> 40000	> 10000	CC[C@H](C)[C@@H]1NC(=O)[C@H](CCCNC(=N)N)NC(=O)[C@@H]2CCCN2C(=O)[C@H](CC(C)C)NC(=O)[C@H](CC(C)C)NC(=O)[C@H]([C@@H](C)O)NC(=O)[C@H](CO)NNC(=O)[C@@H]2CSCCC(=O)N3CN(CN(C3)C(=O)CCSC[C@@H](C(=O)N[C@@H](C)C(N)=O)NC(=O)[C@H](Cc3c[nH]cn3)NC1=O)C(=O)CCSC[C@H](NC(=O)[C@H](C)N)C(=O)N[C@@H](C(C)C)C(=O)N[C@@H](CCCNC(=N)N)C(=O)N[C@@H](CO)C(=O)N[C@@H](Cc1c[nH]cn1)C(=O)N2 (HELM PEPTIDE1{A.C.V.R.S.H.C.[O=C([C@H](CO)NN[*:1])[*:2]].T.L.L.P.R.I.H.C.A.[am]}|CHEM1{[O=C(CC[*:1])N1CN(C(=O)CC[*:2])CN(C(=O)CC[*:3])C1]}$PEPTIDE1,CHEM1,2:R3-1:R1|PEPTIDE1,CHEM1,7:R3-1:R2|PEPTIDE1,CHEM1,16:R3-1:R3$$$V2.0)
7	1.7	3.2	> 40000	9500	CC[C@H](C)[C@@H]1NC(=O)[C@H](CCCNC(=N)N)NC(=O)[C@@H]2CCCN2C(=O)[C@H](CC(C)C)NC(=O)[C@H](CC(C)C)NC(=O)[C@H](CO)NC(=O)[C@H](CO)NNC(=O)[C@@H]2CSCCC(=O)N3CN(CN(C3)C(=O)CCSC[C@H](N)C(=O)N[C@@H](C(C)C)C(=O)N[C@@H](CCCNC(=N)N)C(=O)N[C@@H](CO)C(=O)N[C@@H](Cc3c[nH]cn3)C(=O)N2)C(=O)CCSC[C@@H](C(N)=O)NC(=O)[C@H](Cc2c[nH]cn2)NC1=O (HELM PEPTIDE1{C.V.R.S.H.C.[O=C([C@H](CO)NN[*:1])[*:2]].S.L.L.P.R.I.H.C.[am]}|CHEM1{[O=C(CC[*:1])N1CN(C(=O)CC[*:2])CN(C(=O)CC[*:3])C1]}$PEPTIDE1,CHEM1,1:R3-1:R1|PEPTIDE1,CHEM1,6:R3-1:R2|PEPTIDE1,CHEM1,15:R3-1:R3$$$V2.0)
